Screening results as filed in PubChem BioAssay.
Shown are actives, neighbours in structure and some others; about 2% of the full set was active somewhere.
CaV13 FRET inh – Primary screen for inhibitors of IQ motif and Ca2+-dependent inactivation inhibitor domain binding in CACNA1D, Förster resonance energy transfer in living cells, …; HEK cells, CFP/YFP FRET ICDI-IQ, plate reader, 10 min; percent FRET-ratio fall versus neutral wells; inhibition, % at 12.3 µM; hit rate 0.098% among 340,000; AID 743397;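 active means mean replicate inhibition of at least 30% and at least 1% of replicates passing that level; inconclusive means only one of the two criteria is met; inactive means neither criterion is met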
TWEAK Fn14 block – TWEAK-Fn14 signaling inhibition; TWEAK-stimulated Fn14 reporter cells, luciferase luminescence, 8 h; inhibition, % at 10 µM; hit rate 2% among 360,000; AID 1159606; in the data active means inhibition above about 50%
LGR2 antag – blocks bursicon-induced cAMP signaling via Drosophila LGR2 | HEK293 LGR2, CRE-luciferase, bursicon-stimulated, 4 h | inhibition, % at 9.99 µM | hit rate 0.35% among 380,000;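 active means drop in luminescence signal, shown as inhibition above about 50% in the replicate tests, limit read from the data, passing the limit was not always enough; inconclusive means probably only some replicates passing the limit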;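 further: agonist challenge used bursicon conditioned medium at about half maximal strength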
XiGFP reactiv – X-chromosome reactivation activator. XiGFP mouse fibroblasts, % GFP-positive cells imaging, 3 d; cells co-treated with 5-aza-dC sensitizer; scaled so ellipticine positive control = 100%. activation, % at 7.58 µM. hit rate 0.055% among 360,000. AID 743238;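 active means mean normalized replicate activation at least 10% and every replicate at or above 10%; inconclusive means only one of the two criteria met; inactive means mean below 10% and not all replicates reach 10%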
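Assay system – SV40-immortalized XiGFP fibroblast cells, line 68-5-11 · Buffer or medium – DMEM supplemented with 5-aza-dC as sensitizing agent · Dosing – one concentration, pinned · Benchmarks – positive control ellipticine, 6 µM final · Times – 3 days compound exposure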
TROY signal inh – inhibitors of TROY-dependent NF-kB signaling; Q293 LMP1-TROYcd NF-kB luciferase reporter, 4 h; hit rate 0.98% among 360,000; inhibition, % at 10 µM;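 active means compounds whose plate-normalised and pattern-corrected inhibition of the luciferase reporter signal at the single screening dose is 50% or more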
A number is an active result; . = inactive; ? = inconclusive; / = no result given.

SMILES	CaV13 FRET inh	TWEAK Fn14 block	LGR2 antag	XiGFP reactiv	TROY signal inh
CN1C(=O)c2cc(NC(=O)C3CCCC3)ccc2OC[C@H]2O[C@H](CC(=O)NCC(F)(F)F)CC[C@@H]21	/	/	.	.	/
Cc1ccccc1-c1nc(-c2ccccn2)no1	.	97	95	.	81
COc1cccc(CN2C[C@@H](C)[C@H](OC)CN(C)C(=O)c3ccc(NS(=O)(=O)c4cn(C)cn4)cc3OC[C@H]2C)c1	/	/	.	.	/
CC(=O)NCCNC(=O)c1ccc(CSc2nc3ccccc3s2)cc1	/	85	67	.	69
Cc1ccc(C(=O)NCCn2cc(SCC(=O)N3CCOCC3)c3ccccc32)cc1	.	86	.	.	78
COc1cc2c(cc1NC(=O)Nc1ccc(C)cc1)oc1ccccc12	.	.	/	/	.
Cc1ccc(-c2cnc3c(c2)C(=O)N([C@H](C)CO)C[C@@H](C)[C@@H](CN(C)C(=O)Cc2cccnc2)O3)cc1	/	/	.	.	/
Oc1ccc(C[C@H]2CNC(=S)N2CC2CCCN2C[C@H](Cc2ccc(O)cc2)N2C[C@H](Cc3ccccc3)N(CC3CCCCC3)C2=S)cc1 (some centres not stated)	.	62.3	.	.	.
COc1ccc(S(=O)(=O)N(C)C[C@H]2OCCCC[C@@H](C)Oc3ccc(NC(=O)CCCN(C)C)cc3C(=O)N([C@@H](C)CO)C[C@@H]2C)cc1	/	/	.	.	/
O=C1OC(c2ccc3ccccc3c2O)(c2ccc3ccccc3c2O)c2ccccc21	.	95	.	.	66
COCC(=O)N1CCCCN2[C@H](CO)[C@H](c3ccc(-c4cccc(C)c4)cc3)[C@@H]2C1	/	/	61.5	.	/
CCC(C)Nc1ccc(NC(C)CC)cc1 (configuration not stated)	/	69	/	/	.
C[C@@H]1CN([C@H](C)CO)C(=O)c2cc(NC(=O)Nc3ccc(C(F)(F)F)cc3)ccc2O[C@H]1CN(C)S(=O)(=O)c1cccs1	.	.	.	.	.
O=C(C[C@@H]1C=C[C@H](NS(=O)(=O)c2ccccc2)[C@@H](CO)O1)NCc1ccncn1	/	/	.	.	/
Cc1cc(C)c(O)c(NC(=S)NC(=O)Cc2ccccc2)c1	.	72	.	.	.
CC(=O)c1ccc(N=Nc2ccc(N)cc2)cc1	.	69	64	.	.
C#CCOCCOCCOCCNc1nc(N2CCN(C(=O)CCCCCCCCCCNC(=O)[C@H](CCCCN)n3cc(C)nn3)CC2)nc(N2CCN(C(=O)CCCCCCCCCCNC(=O)[C@@H]([C@H](C)CC)n3cc(CCCCCN)nn3)CC2)n1	/	.	/	/	.
CC(C)(C)c1nc(NC(=O)Nc2ccccc2)sc1Br	.	61.1	.	.	.
O=C(OCc1ccccc1)N(CCCCN(CCCNCc1ccccc1)C(=O)OCc1ccccc1)CCCNCc1ccccc1	.	102	.	.	.
Cc1noc(C)c1NC(=O)Nc1ccc2c(c1)C(=O)N([C@@H](C)CO)C[C@H](C)[C@@H](CN(C)Cc1ccccc1)OCCCC[C@@H](C)O2	/	/	.	.	/
CC(=O)NCCc1ccc(C(=O)COC(=O)c2cccs2)cc1	.	61	/	.	.
O=C([C@H]1[C@H](CO)[C@H]2Cn3c(cccc3=O)[C@H]2N1CC1CC1)N1CCc2ccccc2C1	/	/	.	.	/
Cc1ccc(O)c(C=Nc2cc(C)ccc2O)c1	/	.	/	/	.
COc1ccc(N/C=C2\CCc3ccccc3C2=O)cc1	.	87	81	.	70
CCCN(CCC)S(=O)(=O)c1ccc(Cl)c([N+](=O)[O-])c1	.	.	84	.	.
SMILES	CaV13 FRET inh	TWEAK Fn14 block	LGR2 antag	XiGFP reactiv	TROY signal inh
Cc1cccc(NC(=S)N2CCN(c3cc(C)ccc3C)CC2)c1	.	.	.	.	.
O=C(Nc1nccs1)c1sc2cc(Cl)ccc2c1Cl	/	102	/	/	.
COC(=O)C1=CN(CC2CCCO2)C=C(C(=O)OC)C1c1ccsc1 (configuration not stated)	.	.	/	/	.
c1c2c(cc3sc(N4CCOCC4)nc13)OCO2	.	.	/	/	.
CC(C)N(C(=O)COC(=O)c1ccccc1C(=O)c1ccc(Cl)c([N+](=O)[O-])c1)C(C)C	.	.	94	.	74
O=C(C[C@@H]1CC[C@@H]2[C@H](COC[C@H](O)CN2S(=O)(=O)c2ccccc2Cl)O1)N1CCC(Cc2ccccc2)CC1	/	/	.	.	/
O=[N+]([O-])c1ccc(O)c(N=Cc2sc3ccccc3c2O)c1	.	76	.	.	76
O=C(OCC(=O)c1c[nH]c2ccccc12)c1cccc(S(=O)(=O)N2CCCCCC2)c1	.	52	.	.	.
COc1ccc(S(=O)(=O)N(C)C[C@H]2OCCCC[C@H](C)Oc3ccc(NS(C)(=O)=O)cc3C(=O)N([C@@H](C)CO)C[C@@H]2C)cc1	/	/	.	.	/
Cc1ncoc1C(=O)Nc1ccc2c(c1)OCCO2	/	73.3	/	/	.
COc1cccc(/C=C/C(=O)OCC(=O)c2c[nH]c3ccccc23)c1OC	.	55	/	.	.
Cn1cnnc1Sc1cc(N2CCN(S(=O)(=O)c3ccccc3)CC2)ccc1[N+](=O)[O-]	.	.	/	.	.
CCNc1nc(-c2sc(NC(=O)C(C)(C)C)nc2C)c(-n2cc(-c3ccccc3)nn2)s1	.	86.1	.	.	.
COc1ccccc1NC(=O)C[C@H]1CC[C@H]2[C@@H](COc3ccc(NC(C)=O)cc3C(=O)N2C)O1	/	/	.	.	/
O=C(CSc1nccn1-c1ccc(Cl)cc1)Nc1ccc2c(c1)OCO2	/	.	/	/	.
C[C@H](CO)N1C[C@H](C)[C@@H](CN(C)C(=O)CCC(F)(F)F)OCCCC[C@H](C)Oc2ccc(NC(=O)Cc3ccccc3)cc2C1=O	/	/	.	.	/
CO[C@H]1CN(C)C(=O)c2ccc(NC(=O)C3CC3)cc2OC[C@H](C)N(C(=O)C2CCCCC2)C[C@@H]1C	/	/	/	.	/
Cc1cc(C=C2C(=O)c3ccccc3C2=O)c(C)n1-c1ccc(C(=O)O)cc1	.	.	.	.	.
COc1cccc2oc3ccc(C#Cc4ccccn4)cc3c(=O)c12	.	.	83	.	.
Cc1nn(-c2ccccc2)c(Cl)c1CN(C(=O)CCl)c1ccc(Cl)cc1	.	.	.	.	.
O=C(Cc1ccccc1)Nc1ccc2c(c1)OC1(CCCC1)O2	.	.	.	.	.
C[C@H](CO)N1C[C@H](C)[C@H](CN(C)C(=O)NC2CCCCC2)Oc2c(NC(=O)CCCCCC(=O)Nc3ccccc3N)cccc2C1=O	/	/	.	.	/
CCCC(=O)Nc1ccc2c(c1)C(=O)N(C)C[C@@H](OC)[C@H](C)CN(C(=O)Cc1cccnc1)[C@H](C)CO2	/	/	.	.	/
Cc1ccc(C(=O)NN=CC(=O)c2ccccc2)c(C)c1	.	65	70	.	52
C[C@@H]1CCCCO[C@@H](CN(C)C(=O)Nc2ccc3c(c2)OCO3)[C@@H](C)CN([C@H](C)CO)C(=O)c2cc(NC(=O)Cc3ccccc3)ccc2O1	/	/	.	.	/
O=C(/C=C/c1ccccc1F)c1cccc([N+](=O)[O-])c1	.	.	.	.	.
COc1ccccc1-c1cn(CC[C@H]2CC[C@@H](NC(=O)c3ccccc3F)[C@@H](CO)O2)nn1	/	/	.	.	/
CCCc1cn(CC[C@@H]2CC[C@H](NS(=O)(=O)c3ccccc3Cl)[C@@H](CO)O2)nn1	/	/	.	.	/
COc1ccc(-c2csc(NC(=O)CSc3nc(SC)ns3)n2)cc1	.	69	.	.	54
